From ChEMBL document CHEMBL1125046, “Beta-lactam analogues of oxotremorine. 3- and 4-methyl-substituted 2-azetidinones” (J Med Chem, 1990)

What was measured:
[1] = molecular target: Muscarinic acetylcholine receptor; assay: Dissociation constant of the drug-Muscarinic acetylcholine receptor complex.; type: protein assay, Cavia porcellus
[2] = species: Cavia porcellus; assay: In vitro muscarinic activity against guinea pig ileum was determined; type: functional
Outline: (§1)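 Isolated ileum contractions recorded isotonically at 1 g tension with a displacement transducer. Cumulative concentration-response curves built by raising agonist concentration stepwise by a factor of 2.15. Maximal response expressed as a percentage of the carbachol maximum.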

[3] = molecular target: Muscarinic acetylcholine receptor; assay: In vitro inhibition of binding of (-)-[3H]-NMS to Muscarinic acetylcholine receptor of rat cerebral cortex was determined; type: tissue-based
Outline: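 Rat cerebral cortex (male Sprague-Dawley, 200–300 g) homogenised in 50 mM Na-K phosphate buffer, pH 7.4, then centrifuged and resuspended at 10 mg wet tissue/mL. Competition with 0.3 nM (–)-[3H]NMS for 30 min at 30 °C, followed by filtration. Nonspecific binding defined with 10 μM atropine. IC50 from a one-site nonlinear fit, converted to Ki by Cheng-Prusoff using NMS Kd 0.076 nM. Three experiments, each in triplicate.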

[4] = species: Cavia porcellus; assay: Maximal contractile response as a percentage of that elicited by carbachol.; type: functional; outline: as §1

SMILES | Kd [1] | EC50 [2] | Ki [3] | Emax [4]
CC1CCN(CC#CCN2CCCC2)C1=O (configuration not stated) | 11.5 µM | 500 nM | 1.2 µM | 100
O=C1CCN1CC#CCN1CCCC1 | – | 290 nM | 0.94 µM | 100
CC1CN(CC#CCN2CCCC2)C1=O (configuration not stated) | – | 24000 nM | 5.6 µM | 23
CC1CCC(=O)N1CC#CC[N+](C)(C)C (configuration not stated) | 1.7 µM | 180 nM | 0.61 µM | 100
CC1CC(=O)N1CC#CC[N+](C)(C)C (configuration not stated) | – | 55000 nM | 19.6 µM | 97
CC1CC(=O)N1CC#CCN1CCCC1 (configuration not stated) | 1.7 µM | – | 0.99 µM | 0
CC1CC(=O)N1CC#CCN(C)C (configuration not stated) | – | 88000 nM | 43 µM | 95
CC1CC(=O)N(CC#CCN2CCCC2)C1 (configuration not stated) | 10 µM | – | 5 µM | 0
CC1CCC(=O)N1CC#CCN(C)C (configuration not stated) | 4.3 µM | 910 nM | 2.2 µM | 102
CC1CCC(=O)N1CC#CCN1CCCC1 (configuration not stated) | 0.093 µM | – | 0.056 µM | 0
O=C1CCCN1CC#CCN1CCCC1 [OXOTREMORINE] | 0.93 µM | 35 nM | 0.83 µM | 100
